Sampled rows, rich in hits. Any-hit rate of the full collection: about 1%.
RAD54 inh: blocks human RAD54 Holliday junction branch migration; inhibition, % at 10.4 µM; FAM/BHQ fluorescence; AID 602329; actives 0.14% (n = 360,000);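 active = mean normalized replicate activity at least 40 and at least half of replicates scoring 40 or more; inconclusive = only one of the two criteria met; inactive = mean below 40 and under half of replicates reaching 40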;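 note: 0% = median of neutral control wells and 100% = median of positive control wells; inhibitors cause a drop in the FAM fluorescence signal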
CAL PDZ FP-1: inhibitors of human CAL PDZ peptide binding; purified CAL PDZ, TMR-peptide fluorescence polarization, 1 h; AID 602252; inhibition, % at 24.9 µM; actives 0.92% (n = 300,000);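 active = mean inhibition of at least 30% with at least half of replicates also reaching 30%; inconclusive = no clear call, values can overlap the other calls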;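 note: 0% = DMSO neutral control and 100% = excess unlabeled competitor peptide PRC23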
RAD52 inh: RAD52 (human) annealing inhibition | P43351 | recombinant RAD52 DNA annealing, FRET fluorescence | inhibition, % at 18.7 µM | actives 0.46% (n = 360,000) | AID 651710;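 active = every replicate showing at least 50% inhibition; inconclusive = mean inhibition at least 50% but not in every replicate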
PDI inh: PDI (human) enzyme inhibition. P07237. PDI insulin aggregation turbidity, A650, 90 min. inhibition, % at 10 µM. actives 0.052% (n = 350,000). AID 588391;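 active = mean inhibition across replicates of 30% or more, whatever share of single replicates reach that level; inconclusive = mean inhibition below 30% while every single replicate reaches 30%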
ERp5 block: blocks human ERp5 reductase activity on insulin; actives 0.05% (n = 350,000); AID 651711; inhibition, % at 9.99 µM; ERp5 insulin aggregation, absorbance 650 nm, 90 min;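 active = mean replicate inhibition above about 25%, with every replicate also reaching it, limit read from the data, passing the limit was not always enough; inconclusive = only one of those two criteria met; inactive = neither criterion met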
Target sequence (Q15084 whole entry, looked up): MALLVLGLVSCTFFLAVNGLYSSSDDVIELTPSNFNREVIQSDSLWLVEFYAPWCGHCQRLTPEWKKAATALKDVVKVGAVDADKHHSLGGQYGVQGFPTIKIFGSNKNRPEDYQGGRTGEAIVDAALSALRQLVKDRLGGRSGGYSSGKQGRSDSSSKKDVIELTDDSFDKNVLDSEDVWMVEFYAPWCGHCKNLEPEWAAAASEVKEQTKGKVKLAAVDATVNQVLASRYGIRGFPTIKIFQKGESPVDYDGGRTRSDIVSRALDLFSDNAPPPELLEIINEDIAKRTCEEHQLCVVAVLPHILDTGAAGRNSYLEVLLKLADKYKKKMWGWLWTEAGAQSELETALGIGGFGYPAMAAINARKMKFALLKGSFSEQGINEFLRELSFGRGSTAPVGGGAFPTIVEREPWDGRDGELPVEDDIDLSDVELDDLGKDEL
CAL PDZ FP-2: inhibitors of human CAL PDZ peptide binding | Q9HD26 | purified CAL PDZ, TMR-peptide fluorescence polarization, 1 h | inhibition, % at 20 µM | actives 0.02% (n = 330,000);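 active = highest replicate inhibition of at least 40%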;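 note: plate controls were DMSO neutral control wells for no effect and unlabeled competitor peptide control wells for full effect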
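Assay system – tagged CAL PDZ protein CerCALP, purified · Timing – 1 h at RT · Compound – single point, 20 µM · Measured by – fluorescence polarization from S- and P-plane intensities, G-factor corrected · Evaluation – inhibition from polarization loss · Probe or stimulus – TMR reporter peptide T*-PRC34 · Buffer or medium – pH 7.4 phosphate-saline buffer, reducing agent, detergent, IgG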
Rad54 DNA ctr: binds DNA, flagging false Rad54 inhibitor hits; shares compounds with RAD54 inh; Acridine orange-DNA displacement, fluorescence polarization, 20 min; AC50, µM (top dose mostly 35 µM), inactives show top-dose activity change, negative = DNA binding; actives 8% (n = 460); AID 651673;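 active = signal drop giving an AC50 within twice the top valid tested concentration of each sample, actives reach about 35 µM in these data; inactive = activity opposite to expected, plus the rest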;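 note: polarization loss reports compound binding to salmon sperm DNA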
The depositor's hits bear a star; i = inactive; ? = inconclusive; . = not tested or not shown; ! = not active in a repeat.

SMILES	RAD54 inh	CAL PDZ FP-1	RAD52 inh	PDI inh	ERp5 block	CAL PDZ FP-2	Rad54 DNA ctr
Oc1ccccc1-c1nc(NCCN2CCOCC2)c2ccccc2n1	?	-1.6	.	-4.2	.	1.2	9.7%
CN1CCCCN2[C@H](CO)[C@@H](c3ccc(-c4ccccc4)cc3)[C@@H]2C1	-12.9	.	19.3	.	-5.1	.	.
Cc1ccc(S(=O)(=O)Nc2cccc3c2O[C@@H](CN(C)C)[C@H](C)CN([C@H](C)CO)C3=O)cc1	3.2	.	-0.3	.	-1.6	.	.
CCN(CC)CC(=O)Nc1cc(N(C)C)nc2ccccc12	51.3*	-1.5	31.1	17.5	-1.9	-1.1	-2.7%
Cc1cccc(Cn2c(Sc3nc(C)cs3)nc3c2c(=O)[nH]c(=O)n3C)c1	?	2.1	.	-4.8	.	-2.0	14.3%
C[C@@H]1CN([C@H](C)CO)C(=O)c2cc(NS(=O)(=O)c3cn(C)cn3)ccc2O[C@@H](C)CCCCO[C@H]1CN(C)C(=O)Nc1ccc(F)cc1	5.6	.	7.7	.	-1.2	.	.
CCN1/C(=C/c2ccc3ccccc3[n+]2CCCS(=O)(=O)[O-])C=Cc2cc(C)ccc21	6.8	2.0	-40.4	-0.4	2.6	1.0	.
CCOC(=O)c1c(NC(C)=O)sc2c(O)c(CN3CCN(CC)CC3)ccc12	62.1*	0.6	.	1.8	.	-1.6	23.6%
CCCN(CCC)CCCNC(=O)c1cc2c(=O)n(C)c3ccccc3c2n1C	?	.	16.3	.	3.4	-1.1	-10.7%
COc1ccccc1C(=O)Nc1ccc(C(=O)O)cc1	-5.7	7.1	.	-7.6	.	.	.
Cc1cccc(-c2ccc(C3[C@@H]4CN(C(=O)Nc5ccc(F)cc5)C[C@H]3N4)cc2)c1 (some centres undefined)	.	.	60.3*!	.	0.9	.	.
CCNCCNC(=O)c1c(O)c2cccc3c2n(c1=O)CCC3	?	-3.0	.	-2.3	.	-0.7	-8.9%
CN1[C@@H]2Cn3c(ccc(-c4ccccc4)c3=O)[C@H]1[C@@H](C(=O)N1CCC(Cc3ccccc3)CC1)[C@@H]2CO	9.7	.	12.8	.	-3.3	.	.
O=S(=O)(c1ccc(-c2nnc(SCc3ccccc3)o2)cc1)N1CCCC1	?	1.7	.	-3.5	.	-0.7	7.8%
COC(=O)Nc1nnc(COc2ccccc2)s1	?	.	3.8	-2.4	-11.3	.	2.7%
CCOC(=O)c1ccc(S(=O)(=O)N2CCN(S(=O)(=O)CC)CC2)cc1	8.2	64.9*	.	-2.2	.	-2.0	.
CN1CCN(c2nc(-c3cccnc3)nc3ccccc23)CC1	57.4*	-0.4	-4.4	-2.8	4.6	-2.5	-19.7%
CCCNC(=O)N1[C@H](CO)[C@@H](c2ccccc2-c2ccc(OC)cc2)[C@@H]1C#N	.	.	-0.9	.	-2.4	.	.
CN(C)CCCNc1nc(-c2ccccc2)nc2ccccc12	66.6*	0.4	48.5	-1.4	4.2	-0.6	-21.6%
CCN1CCc2c(sc(NC(=O)c3ccc(C(=O)c4ccccc4)cc3)c2C(N)=O)C1	?	-4.0	-41.0	8.8	4.9	-0.9	9.2%
O=C(NN1CCOCC1)c1cc(-c2ccc(Cl)c(Cl)c2)nc2ccccc12	?	-2.0	.	-0.8	.	-2.4	7.1%
c1cncc(-c2nc(N3CCCCCC3)c3ccccc3n2)c1	4.4	-1.1	.	-1.4	.	-1.9	.
COc1ccc(OC)c2c(C)cc(NCCN3CCOCC3)nc12	53.8*	-2.0	.	13.8	.	-1.8	-9.9%
CCn1c(=N)c(C(=O)NC)cc2c(=O)n3cccc(C)c3nc21	?	-3.3	.	-3.2	.	-2.0	0.0%
CCOC(=O)c1c(NC(=O)c2ccc(S(=O)(=O)N3CCOCC3)cc2)sc2c1CCN(C(C)C)C2	79.1*	-5.7	-241.5	3.0	1.6	-3.3	-10.5%
SMILES	RAD54 inh	CAL PDZ FP-1	RAD52 inh	PDI inh	ERp5 block	CAL PDZ FP-2	Rad54 DNA ctr
Cc1ccc(S(=O)(=O)CCSc2ccc(C(F)(F)F)cn2)cc1	?	.	-16.9	-0.2	3.8	.	-1.9%
COc1ccc(-c2ccccc2[C@@H]2[C@@H](C#N)N(C(=O)C3CC3)[C@H]2CO)cc1	.	.	9.4	.	-0.4	.	.
Cc1ccc(-c2nc(NCCN3CCOCC3)c3ccccc3n2)cc1	?	-2.3	.	-2.8	.	-4.4	-6.9%
OC1CCCN(Cc2c3ccccc3cc3ccccc23)C1 (centres undefined)	93.1*	-1.6	.	-4.6	.	-0.8	i
Cc1ccc(S(=O)(=O)N(C)C[C@@H]2Oc3ccc(NC(=O)Cc4ccccc4)cc3CC(=O)N([C@@H](C)CO)C[C@H]2C)cc1	3.8	.	8.8	.	2.7	.	.
O=C(C[C@@H]1CC[C@H]2[C@@H](COC[C@@H](O)CN2S(=O)(=O)c2ccc(F)cc2)O1)NCC1CC1	3.8	.	0.5	.	-2.3	.	.
CCCNC(=O)C[C@@H]1C[C@@H]2c3cc(NS(=O)(=O)c4cccc(OC)c4)ccc3O[C@@H]2[C@@H](CO)O1	-3.7	.	0.4	.	4.8	.	.
C=CCN1C(=O)C(C)(C)Nc2ccccc21	?	4.7	.	1.8	.	-0.3	-7.3%
CCOC(=O)c1[nH]c2cc3c(cc2c1CCCN1C(=O)c2ccccc2C1=O)OCCO3	?	-1.8	.	-1.3	.	0.4	5.5%
COc1ccccc1C1=NOC(Cn2c(NCCCO)nc3c2c(=O)n(C)c(=O)n3C)C1 (centres undefined)	?	-3.3	-12.2	-2.8	1.2	-0.6	4.5%
Cc1nn(C(C)(C)C)c(OC(=O)c2ccc(Br)o2)c1Sc1ccccc1	3.8	-3.4	.	2.2	.	-1.5	.
COc1cc2ccccc2cc1C(=O)Nc1sc2c(c1C(N)=O)CCN(C(C)C)C2	81.4*	-6.1	-16.0	-5.2	0.4	-6.7	-22.8%
Cc1cccc2c1-c1sc(C(=O)NCCCN3CCCC(C)C3)cc1CO2 (centres undefined)	53.6*	-7.7	42.9	-9.0	0.4	-4.0	2.1%
Cc1ccc(-c2csc3nc4c5ccccc5c(NCCCN(C)C)nn4c(=O)c23)cc1	53.1*	.	97.1*	1.5	6.6	-8.0	-17.2%
COc1ccc2c3c(n(C)c2c1)[C@H](CO)N(C(=O)CC1CC1)CC31CCN(Cc2ccncc2)CC1	.	.	6.3	.	-0.9	.	.
Cc1noc(C)c1NC(=O)N(C)C[C@H]1Oc2ccc(NS(=O)(=O)c3cn(C)cn3)cc2CC(=O)N([C@H](C)CO)C[C@@H]1C	5.6	.	9.7	.	-7.0	.	.
CCCN1CCN(CCCNC(=O)c2cc3c(=O)n(C)c4ccccc4c3n2C)CC1	?	.	26.4	.	1.4	-0.3	-3.4%
COc1cccc2oc3ccc(C#CC4(N)CCCCC4)cc3c(=O)c12	50.7*	-2.3	-1.9	-1.9	0.3	-3.8	.
COC(=O)c1sccc1NC(=O)c1c(Cl)cccc1Cl	-1.9	-2.9	12.0	-0.6	0.9	.	.
CCN1CCc2c(sc(NC(=O)c3ccc(S(=O)(=O)N4CCOCC4)cc3)c2C(=O)OC)C1	80.3*	-4.7	.	9.7	.	-3.8	-1.0%
C[C@H](CO)N1C[C@H](C)[C@@H](CN(C)Cc2ccc(C(F)(F)F)cc2)Oc2c(NC(=O)Nc3ccccc3)cccc2C1=O	-0.1	.	11.8	.	-1.1	.	.
C[C@H]1CN([C@@H](C)CO)C(=O)c2cccc(NS(=O)(=O)c3cn(C)cn3)c2O[C@H]1CN(C)S(=O)(=O)c1cccs1	4.6	.	3.6	.	-1.9	.	.

Source: PubChem
